The record followed here is ChEMBL document CHEMBL1157169, “A class of novel nitronyl nitroxide labeling basic and acidic amino acids: synthesis, application for preparing ESR optionally labeling peptides, and bioactivity investigations” (Bioorg Med Chem, 2008).

Experiment [1] concerns PC-12. Description: Radical scavenging activity in rat PC12 cells assessed as inhibition of hydroxyl radical-induced cell damage by MTT assay. The experiment is classed as functional, cell-based. Put shortly:
(§1)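 PC12 cells grown in DMEM with 10% heat-inactivated horse serum, 5% FBS and 1.0 mM pyruvate at 37 °C, 5% CO2. Seeded at 20,000 cells/well on poly-L-lysine and attached 24 h. Pretreated 1 h with 12.5–200 µM compound. Damage induced by SNP 2 mM for 2 h (NO), H2O2 1 mM for 1 h, or H2O2 1 mM/Fe(II) 30 µM for 1 h (·OH). Media replaced, cells incubated 14 h, survival measured by MTT.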

The test system of experiment [2] is Rattus norvegicus. Description: Thrombolytic activity in Wistar rat assessed as reduction in thrombus weight at 2.5 umol/kg. Format: functional. In outline:
(§2)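 Male Wistar rats (200–300 g) anesthetized with pentobarbital sodium (80.0 mg/kg, ip). A steel helix was left 15 min in 1.0 ml carotid artery blood, and the helix with thrombus was weighed. It was placed in a polyethylene tube filled with heparin sodium (50 IU/ml NS) inserted into the left jugular vein. Heparin was injected, then compound dissolved in NS. Read-out is reduction in thrombus weight.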

For experiment [3], the species on record is Oryctolagus cuniculus. Description: Thrombolytic activity against rabbit fibrinogen assessed as fibrinogen lysis area at 4.5 uM. Put shortly:
(§3)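 Equal volumes of 0.3% rabbit fibrinogen and 0.95% agarose in 50 mM sodium barbiturate buffer (pH 7.8), coagulated with thrombin (100 IU/mL). After 30 min at 4 °C, 5 mm wells were punched and 30 µl of sample in NS added per well. Plates incubated and lysis area measured in mm². ANOVA.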

The test system of experiment [4] is Rattus norvegicus. Kind of experiment: Thrombolytic activity in Wistar rat assessed as reduction in thrombus weight at 5 umol/kg. The experiment is classed as functional. In outline: as §2
Experiment [5] has as its system PC-12. Description: Radical scavenging activity in rat PC12 cells assessed as inhibition of hydrogen peroxide radical-induced cell damage by MTT assay. Format: functional, cell-based. In outline:
as §1
In general terms: Tetrazolium dyes change colour on reduction, which living cells bring about.

The subject of experiment [6] is Aorta. Description: Nitric oxide radical scavenging activity in rat aortic strip assessed as inhibition of acetylcholine-induced vasorelaxation at 100 uM. Format: functional, tissue-based.
The subject of experiment [7] is Aorta. Description: Nitric oxide radical scavenging activity in rat aortic strip assessed as inhibition of acetylcholine-induced vasorelaxation at 1 uM. Format: functional, tissue-based.
Experiment [8] is filed under the species Oryctolagus cuniculus. Kind of experiment: Thrombolytic activity against rabbit fibrinogen assessed as fibrinogen lysis area at 1.1 uM. In outline: as §3
Experiment [9] has as its system Aorta. Kind of experiment: Nitric oxide radical scavenging activity in rat aortic strip assessed as inhibition of acetylcholine-induced vasorelaxation at 10 uM. Format: functional, tissue-based.
Experiment [10] relates to Plasma. Description: Thrombolytic activity in rabbit plasma assessed as euglobulin clot lysis time at 1.1 uM. The experiment is classed as functional, Oryctolagus cuniculus. Put shortly: (§4)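 Rabbit plasma diluted 1:20 in water and precipitated at pH 5.7 with 0.25% acetic acid for 30 min at 4 °C. Centrifuged at 2000g for 15 min. […] Sample added and time to clot lysis recorded.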

In experiment [11] the test system is Plasma. Kind of experiment: Thrombolytic activity in rabbit plasma assessed as euglobulin clot lysis time at 2.2 uM. The experiment is classed as functional, Oryctolagus cuniculus. Put shortly:
as §4

Experiment [12] relates to Rattus norvegicus. Description: Thrombolytic activity in Wistar rat assessed as reduction in thrombus weight at 10 umol/kg. Format: functional. Put shortly:
as §2

Experiment [13] deals with PC-12. Description: Radical scavenging activity in rat PC12 cells assessed as inhibition of nitric oxide radical-induced cell damage by MTT assay. The experiment is classed as functional, cell-based. In outline: as §1
Experiment [14] is filed under the species Oryctolagus cuniculus. Kind of experiment: Thrombolytic activity against rabbit fibrinogen assessed as fibrinogen lysis area at 2.2 uM. In outline:
as §3

In experiment [15] the test system is Plasma. Description: Thrombolytic activity in rabbit plasma assessed as euglobulin clot lysis time at 4.5 uM. The experiment is classed as functional, Oryctolagus cuniculus. In outline: as §4

Each structure is given as a SMILES string. pEC50: −log10 of the molar value.

The term pEC50 denotes the EC50 on a negative log10 scale, so that one unit is a factor of ten. Broadly, the inhibition is the relative decrease from the control value, in per cent. For the molecule `C[C@H](NC(=O)[C@@H]1CCCN1)C(=O)N[C@@H](CCCCNC(=O)COc1ccc(C2=[N+]([O-])C(C)(C)C(C)(C)N2O)cc1)C(=O)O`, the pEC50 is 4.00 in the experiment on PC-12 [1], 4.54 in the experiment on PC-12 [5] and 4.05 with PC-12 [13]. The Activity was determined as 11.06 mg in the experiment on Rattus norvegicus [2]; 234 mm2 in the experiment filed under Oryctolagus cuniculus [3]; 15.38 mg in the experiment with Rattus norvegicus [4]; 197 mm2 in the experiment filed under Oryctolagus cuniculus [8]; 24.2 mg with Rattus norvegicus [12]; 216 mm2 in the experiment filed under Oryctolagus cuniculus [14]. For the same molecule, the inhibition amounted to 99.1% with Aorta [6], 26.6% in the experiment on Aorta [7] and 73.9% in the experiment with Aorta [9]. Also, the Time in the experiment with Plasma [10] turned out to be 149 min; in the experiment on Plasma [11], 128.8 min; in the experiment on Plasma [15], 102.95 min.
